Experimental data as given in PubChem BioAssay AID588487 (The Scripps Research Institute Molecular Screening Center, 2011).
Active and inactive are the calls of the source.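 The calls were made as follows: active = inhibition of at least 50% against any of four protein arginine deiminase enzymes; inactive = the rest.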

Experiments:
Experiment in all cases: PAD isozyme probe labeling blockade – biochemical, fluorescence, gel-based ABPP, HTS hits, orthogonal assay for PAD4 inhibitor project, late-stage follow-up (AID 588487)
[1] = target: Protein-arginine deiminase type-1 (Homo sapiens) (UniProt Q9ULC6); details: recombinant PAD1-4, gel-based ABPP, RFA probe fluorescence; PAD1; at 10 µM; hits give high values
How it was run: (§1)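 Material: recombinant PAD1, PAD2, PAD3 or PAD4; Quantity: PAD enzyme 10 µM; Also added: RFA fluorescent probe at 1 µM; Dosing: one 10 µM dose per compound; Timing: 15 min compound pre-incubation plus 30 min probe step, 37 °C; Detection: in-gel fluorescence scan of probe-labeled PAD band after SDS-PAGE.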

[2] = target: Protein-arginine deiminase type-4 (Homo sapiens) (UniProt Q9UM07); details: recombinant PAD1-4, gel-based ABPP, RFA probe fluorescence; PAD4; at 10 µM; hits give high values
How it was run: as §1

[3] = target: Protein-arginine deiminase type-3 (Homo sapiens) (UniProt Q9ULW8); details: recombinant PAD1-4, gel-based ABPP, RFA probe fluorescence; PAD3; at 10 µM; hits give high values
How it was run: as §1

[4] = target: Protein-arginine deiminase type-2 (Homo sapiens) (UniProt Q9Y2J8); details: recombinant PAD1-4, gel-based ABPP, RFA probe fluorescence; PAD2; at 10 µM; hits give high values
How it was run: as §1

Chain of Protein-arginine deiminase type-3 (Homo sapiens) (Q9ULW8 whole entry, looked up): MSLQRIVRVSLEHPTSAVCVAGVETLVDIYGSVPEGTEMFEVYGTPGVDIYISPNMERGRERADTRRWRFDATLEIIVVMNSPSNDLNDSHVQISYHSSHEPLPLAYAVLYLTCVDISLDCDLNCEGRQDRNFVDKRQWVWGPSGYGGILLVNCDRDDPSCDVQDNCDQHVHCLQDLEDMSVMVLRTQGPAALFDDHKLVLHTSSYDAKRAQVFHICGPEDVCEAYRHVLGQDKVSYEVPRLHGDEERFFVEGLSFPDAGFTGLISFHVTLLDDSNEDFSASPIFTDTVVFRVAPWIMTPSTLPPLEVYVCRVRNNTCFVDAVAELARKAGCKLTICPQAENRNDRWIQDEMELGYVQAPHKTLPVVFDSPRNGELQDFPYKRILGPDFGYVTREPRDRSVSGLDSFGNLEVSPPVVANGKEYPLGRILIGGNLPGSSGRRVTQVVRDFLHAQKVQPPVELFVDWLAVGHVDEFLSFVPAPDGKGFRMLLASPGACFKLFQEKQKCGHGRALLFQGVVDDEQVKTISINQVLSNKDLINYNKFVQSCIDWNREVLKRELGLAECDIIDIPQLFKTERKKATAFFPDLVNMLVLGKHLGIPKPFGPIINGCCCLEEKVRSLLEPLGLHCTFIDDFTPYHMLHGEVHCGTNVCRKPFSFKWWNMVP
Chain of Protein-arginine deiminase type-4 (Homo sapiens) (Q9UM07 whole entry, looked up): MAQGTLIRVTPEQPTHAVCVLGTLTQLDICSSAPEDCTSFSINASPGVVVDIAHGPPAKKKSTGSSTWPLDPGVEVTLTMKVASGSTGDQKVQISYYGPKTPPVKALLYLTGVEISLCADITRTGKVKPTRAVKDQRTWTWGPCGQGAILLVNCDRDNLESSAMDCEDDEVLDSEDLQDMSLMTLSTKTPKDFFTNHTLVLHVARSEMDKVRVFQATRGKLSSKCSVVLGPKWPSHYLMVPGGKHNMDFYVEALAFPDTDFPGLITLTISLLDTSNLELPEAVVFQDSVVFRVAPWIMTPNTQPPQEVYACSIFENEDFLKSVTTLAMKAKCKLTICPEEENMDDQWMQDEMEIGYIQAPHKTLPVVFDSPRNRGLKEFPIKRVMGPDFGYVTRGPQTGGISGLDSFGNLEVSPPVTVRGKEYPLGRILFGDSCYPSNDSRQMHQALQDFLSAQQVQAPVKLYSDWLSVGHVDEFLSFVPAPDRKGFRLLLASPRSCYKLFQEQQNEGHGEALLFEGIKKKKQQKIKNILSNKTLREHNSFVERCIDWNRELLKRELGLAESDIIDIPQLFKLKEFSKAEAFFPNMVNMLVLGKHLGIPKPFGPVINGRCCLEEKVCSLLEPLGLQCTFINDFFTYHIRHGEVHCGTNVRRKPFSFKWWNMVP
Chain of Protein-arginine deiminase type-2 (Homo sapiens) (Q9Y2J8 whole entry, looked up): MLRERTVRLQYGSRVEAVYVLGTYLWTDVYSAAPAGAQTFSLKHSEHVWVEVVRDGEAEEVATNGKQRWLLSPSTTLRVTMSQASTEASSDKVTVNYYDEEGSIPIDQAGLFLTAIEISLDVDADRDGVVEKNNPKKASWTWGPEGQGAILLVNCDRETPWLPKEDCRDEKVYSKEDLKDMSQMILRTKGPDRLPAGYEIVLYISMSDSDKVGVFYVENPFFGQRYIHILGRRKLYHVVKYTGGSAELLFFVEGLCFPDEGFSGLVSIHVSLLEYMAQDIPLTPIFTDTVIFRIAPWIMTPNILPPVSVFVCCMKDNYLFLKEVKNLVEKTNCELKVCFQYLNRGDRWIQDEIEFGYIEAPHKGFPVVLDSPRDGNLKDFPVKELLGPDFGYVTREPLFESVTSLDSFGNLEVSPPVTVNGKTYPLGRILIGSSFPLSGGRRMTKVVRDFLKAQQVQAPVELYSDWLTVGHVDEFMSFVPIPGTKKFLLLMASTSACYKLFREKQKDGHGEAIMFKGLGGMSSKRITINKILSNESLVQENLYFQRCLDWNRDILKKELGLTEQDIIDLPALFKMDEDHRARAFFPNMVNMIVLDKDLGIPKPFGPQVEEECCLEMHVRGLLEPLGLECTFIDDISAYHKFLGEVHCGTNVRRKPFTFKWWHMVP
Chain of Protein-arginine deiminase type-1 (Homo sapiens) (Q9ULC6 whole entry, looked up): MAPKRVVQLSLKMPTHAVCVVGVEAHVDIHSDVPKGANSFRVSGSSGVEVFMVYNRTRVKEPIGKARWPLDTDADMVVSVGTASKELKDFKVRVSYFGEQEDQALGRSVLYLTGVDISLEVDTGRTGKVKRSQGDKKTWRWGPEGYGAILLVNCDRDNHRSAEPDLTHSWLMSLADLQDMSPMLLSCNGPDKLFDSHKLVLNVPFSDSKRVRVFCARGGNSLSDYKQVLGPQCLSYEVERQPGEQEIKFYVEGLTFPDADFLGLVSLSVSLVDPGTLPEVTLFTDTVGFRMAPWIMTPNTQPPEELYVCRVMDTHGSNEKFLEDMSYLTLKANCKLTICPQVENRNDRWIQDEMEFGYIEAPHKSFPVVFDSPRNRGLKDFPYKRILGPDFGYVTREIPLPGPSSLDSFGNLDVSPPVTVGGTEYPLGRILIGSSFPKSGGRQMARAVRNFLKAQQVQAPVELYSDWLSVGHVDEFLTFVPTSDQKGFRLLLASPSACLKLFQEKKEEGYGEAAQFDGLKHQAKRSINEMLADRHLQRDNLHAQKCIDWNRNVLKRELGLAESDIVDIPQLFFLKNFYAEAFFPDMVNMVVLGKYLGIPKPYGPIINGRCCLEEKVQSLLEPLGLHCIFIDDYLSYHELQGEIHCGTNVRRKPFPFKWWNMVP

Compound	inhibition [1]	inhibition [2]	inhibition [3]	inhibition [4]
COc1ccc(-c2cc(=O)n(CCC#N)[nH]2)cc1	17% (inactive)	32% (inactive)	35% (inactive)	17% (inactive)
O=C(O)CCC(=O)Nc1ccc(SSc2ccc(NC(=O)CCC(=O)O)cc2)cc1	35% (inactive)	45% (inactive)	34% (inactive)	40% (inactive)
Cn1c(SCC(=O)N/N=C/C=C/c2ccco2)nc2ccccc21	14% (inactive)	38% (inactive)	-13% (inactive)	41% (inactive)
Cn1c(=O)c2c(ncn2CC(=O)Nc2nc(-c3ccccc3Cl)cs2)n(C)c1=O	0% (inactive)	80%	-19% (inactive)	25% (inactive)
O=c1cc(-c2ccc(Cl)cc2)[nH][nH]1	33% (inactive)	41% (inactive)	-44% (inactive)	62%
Cc1cc(C)c(C#N)c(Sc2ccccc2N)n1	36% (inactive)	6% (inactive)	5% (inactive)	38% (inactive)
CCOc1c(Br)cc(/C=C2\C(=O)N(CCC#N)N=C2C)cc1OC	45% (inactive)	52%	15% (inactive)	25% (inactive)
Cc1c(C(=O)N2CCCCC2)c(S(=O)(=O)N2CCN(c3ccc(Cl)cc3)CC2)c(C)n1C	-25% (inactive)	67%	26% (inactive)	6% (inactive)
Cc1ccc(CNC(=O)c2ccc(C)c(S(=O)(=O)N3CCCCC3)c2)cc1	21% (inactive)	19% (inactive)	31% (inactive)	67%
Cc1nn(-c2ccccc2)c(C)c1NC(=O)COc1ccc(Cl)cc1Cl	2% (inactive)	12% (inactive)	57%	29% (inactive)
CN(C)C(CNC(=O)c1cc2ccccc2o1)c1ccco1 (stereo not given)	11% (inactive)	24% (inactive)	35% (inactive)	46% (inactive)
CCN(Cc1ccc2c(c1)OCCO2)C(=O)CSc1nc(C)nc2sc(C)c(C)c12	43% (inactive)	-38% (inactive)	24% (inactive)	24% (inactive)
N#CCCn1[nH]c(-c2ccccc2)cc1=O	47% (inactive)	32% (inactive)	3% (inactive)	29% (inactive)
O=[N+]([O-])c1ccc2nc(-c3ccccc3)n(OCc3ccc(Cl)cc3)c2c1	3% (inactive)	-3% (inactive)	36% (inactive)	36% (inactive)
CCC(=O)Oc1ccc(C(=O)Nc2cccc(C(=O)NC(C)(C)C)c2)cc1	34% (inactive)	4% (inactive)	40% (inactive)	29% (inactive)
Cc1cc(C)cc(NC(=S)/C(=C(\[O-])c2ccc(Cl)s2)[n+]2cccc(C)c2)c1	-1% (inactive)	-8% (inactive)	28% (inactive)	50%
O=C(CN1CCCCCC1)Nc1ccc(Br)cc1Br	41% (inactive)	-53% (inactive)	31% (inactive)	-16% (inactive)
CCN(CC)S(=O)(=O)c1ccc(C)c(NS(=O)(=O)c2cc(/C=C/C(=O)O)cc(OC)c2OC)c1	9% (inactive)	40% (inactive)	33% (inactive)	40% (inactive)
CCN(CC)S(=O)(=O)c1ccc(N=NC2=C(O)CCCC2=O)cc1	-20% (inactive)	93%	6% (inactive)	63%
COc1cccc2cc(C(=O)NC3CC(C)(C)NC(C)(C)C3)c(=O)oc12	15% (inactive)	31% (inactive)	66%	7% (inactive)
N#CCCN(C(=O)Cn1nc(C(=O)O)c2ccccc2c1=O)c1ccccc1	53%	-23% (inactive)	29% (inactive)	21% (inactive)
COc1ccc(/C=N/Nc2nncn2N)cc1Br	30% (inactive)	55%	-24% (inactive)	44% (inactive)
CN(C)CCN(Cc1ccccc1)c1ccccn1	13% (inactive)	65%	-7% (inactive)	46% (inactive)

Compound	inhibition [1]	inhibition [2]	inhibition [3]	inhibition [4]
COc1ccc(CCNC(=O)c2c[nH]c3ccc(F)cc3c2=O)cc1OC	-15% (inactive)	33% (inactive)	23% (inactive)	35% (inactive)
COc1ccc(-c2nc(C(=O)NCCCN3CCOCC3)cc3c2[nH]c2ccccc23)cc1OC	30% (inactive)	10% (inactive)	-12% (inactive)	18% (inactive)
CC(=O)C1=C(c2ccccc2)N(C(C)=O)n2c(C)nnc2S1	42% (inactive)	9% (inactive)	32% (inactive)	25% (inactive)
COc1ccc(/C=C2/C(=O)N(c3ccccc3)N=C2C)cc1	20% (inactive)	35% (inactive)	35% (inactive)	47% (inactive)
Cc1cc(-c2nnc(SCC(=O)Nc3ccc(F)c(F)c3)n2N)n[nH]1	43% (inactive)	51%	-20% (inactive)	62%
CCOC(=O)N1CCC(c2cc(=O)n(-c3ccccc3)[nH]2)CC1	43% (inactive)	30% (inactive)	32% (inactive)	14% (inactive)
c1ccc(CCn2c3ccccc3c3nnc(SCc4ccc5nonc5c4)nc32)cc1	18% (inactive)	31% (inactive)	21% (inactive)	14% (inactive)
O=c1cc(-c2ccc(Br)cc2)[nH][nH]1	6% (inactive)	51%	20% (inactive)	-6% (inactive)
CCOc1nc(Nc2ccc(OC)cc2OC)nc(OCC)n1	37% (inactive)	20% (inactive)	46% (inactive)	62%
Cc1oc2c(C)c(O)ccc2c(=O)c1-c1ccc2ccccc2n1	-33% (inactive)	1% (inactive)	42% (inactive)	50%
O=c1cc(-c2cccc([N+](=O)[O-])c2)[nH][nH]1	24% (inactive)	29% (inactive)	5% (inactive)	18% (inactive)
CN(C)CCCNc1cn[nH]c(=O)c1Cl	33% (inactive)	41% (inactive)	-58% (inactive)	61%
CCN(CC)c1cccc(OC2=NS(=O)(=O)c3ccccc32)c1	60%	17% (inactive)	32% (inactive)	50%
COc1ccc(S(=O)(=O)Nc2ccccc2C)cc1	23% (inactive)	57%	-13% (inactive)	57%
COc1ccc(C2C(C#N)=C(N)N(N(C)C)C3=C2C(=O)CCC3)cc1 (stereo not given)	13% (inactive)	55%	49% (inactive)	21% (inactive)
Cc1cc2ncn(-c3ncccc3[N+](=O)[O-])c2cc1C	46% (inactive)	29% (inactive)	-25% (inactive)	25% (inactive)
O=c1cc(-c2ccc(Cl)c(Cl)c2)[nH][nH]1	27% (inactive)	42% (inactive)	41% (inactive)	51%
COc1cc(NC2c3ccccc3C(=O)N2Cc2ccccc2Cl)cc(OC)c1 (stereo not given)	38% (inactive)	18% (inactive)	-3% (inactive)	17% (inactive)
Cc1c(NC(=O)CSc2nccn2C)c(=O)n(-c2ccccc2)n1C	46% (inactive)	66%	-7% (inactive)	35% (inactive)
COC(=O)c1cc(C)nc(Sc2ccccc2N)n1	23% (inactive)	-61% (inactive)	60%	8% (inactive)
Cc1nonc1OC(C)CNc1ccc([N+](=O)[O-])cc1 (stereo not given)	46% (inactive)	22% (inactive)	38% (inactive)	38% (inactive)
Cc1ccc(C2=NN=C(NC(=O)CSc3nncn3C)SC2)cc1	16% (inactive)	26% (inactive)	32% (inactive)	1% (inactive)
